Compound activity as filed in PubChem BioAssay.
STEP inh: STEP (human) phosphatase inhibition; P54829; inhibition, % at 20 µM; recombinant STEP, OMFP fluorogenic substrate, fluorescence; 360,000 compounds, 0.25% hits; AID 588621;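 active means inhibition at 20 µM, scaled per plate between control wells, above about 37%, limit read from the data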;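 further: 0% = DMSO with enzyme and substrate and 100% = substrate only without enzyme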
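Material: STEP (striatal-enriched tyrosine phosphatase) enzyme, cell-free | Medium: 50 mM Bis-Tris pH 6.0 with 2.5 mM DTT and 0.005% Tween 20 | Read-out: Percent inhibition scaled to no-enzyme and uninhibited-enzyme controls, plate-pattern corrected | Signal: Fluorescence read at 480 nm ex / 540 nm em | Times: 20 min reaction, room temperature, in the dark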
SUMO1 PPI mod: SUMO1-SIM interaction modulation | AID 602429 | 360,000 compounds, 0.33% hits | SUMO1 binding to a labelled peptide, TR-FRET, 1 h | inhibition, % at 20 µM; in the data active means inhibition above about 37%
Target sequence (P63165 whole entry, looked up): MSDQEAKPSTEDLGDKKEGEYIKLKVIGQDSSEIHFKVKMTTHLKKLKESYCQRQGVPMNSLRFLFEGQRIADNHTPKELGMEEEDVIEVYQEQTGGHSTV
DNMT1 block: inhibitors of human DNMT1; P26358; DNMT1 molecular beacon, Hinp1I cleavage, fluorescence; inhibition (reported as % activation of signal), % at 10 µM; 360,000 compounds, 0.83% hits; AID 588458; in the data active means inhibition above about 50%
LMPTP block: blocks human LMPTP phosphatase; P24666; recombinant LMPTP-A, OMFP fluorogenic substrate, fluorescence intensity; inhibition, % at 20 µM; 360,000 compounds, 0.22% hits; AID 651560;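 active means compounds that cut the enzyme signal by at least half of the control window in the single-dose screen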;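 further: plate controls were DMSO wells with enzyme plus substrate for no effect and substrate without enzyme for full effect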
Target sequence (P24666 whole entry, looked up): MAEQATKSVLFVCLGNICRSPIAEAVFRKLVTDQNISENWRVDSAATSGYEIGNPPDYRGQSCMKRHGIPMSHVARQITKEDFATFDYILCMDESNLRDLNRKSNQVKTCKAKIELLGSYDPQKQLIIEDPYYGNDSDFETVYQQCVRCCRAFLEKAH
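Test system – LMPTP-A enzyme · Amount – LMPTP-A at 0.625 nM final in the reaction · Buffer or medium – Bis-Tris pH 6.0, DTT, detergent · Reagent – OMFP 400 µM · Doses – single 20 µM dose · Schedule – reaction 50 min, room temperature, dark · Detection – fluorescence intensity of OMFP turnover product · Evaluation – percent inhibition versus substrate-only and uninhibited controls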
Scp1 inh: blocks human Scp-1 phosphatase activity; 340,000 compounds, 0.88% hits; Q9GZU7; Recombinant Scp1, phosphopeptide, malachite green phosphate absorbance; inhibition, % at 20 µM;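 active means inhibition above about 50% at 20 µM, limit read from the data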;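 further: plate controls were DMSO wells with enzyme for no effect and wells lacking enzyme for full effect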
Target sequence (Q9GZU7 76-261 limits assumed): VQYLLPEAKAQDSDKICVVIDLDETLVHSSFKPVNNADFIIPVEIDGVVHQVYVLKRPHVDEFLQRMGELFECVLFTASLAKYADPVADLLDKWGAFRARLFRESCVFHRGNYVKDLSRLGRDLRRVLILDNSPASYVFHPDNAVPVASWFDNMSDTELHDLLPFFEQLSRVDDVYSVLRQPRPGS
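Material: truncated SCP-1 phosphatase (76-261aa) / Buffer or medium: 50 mM Tris acetate pH 5.5, 0.005% Tween-20, 10 mM MgCl2 / Compound dosing: one concentration, 20 µM, with 1.0% DMSO / Incubation: 45 min room-temperature reaction, 5 min colour, 30 min stabiliser / Detection: colorimetric free-phosphate detection, absorbance 630 nm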
Beacon interf DR: beacon fluorescence artifact, dose response counter-screen; AID 602382; molecular beacon fluorescence, spectral interference counter-screen; 200 tested, under 10 active; shares compounds with DNMT1 block; IC50, µM; call rule not given here
DNMT1 confirm: confirmation of human DNMT1 inhibitors. shares compounds with DNMT1 block. DNMT1 molecular beacon HinP1I cleavage, fluorescence. inhibition, % at 10 µM. 2,300 compounds, 8% hits. AID 602385;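 active means average inhibition of at least 30% in the single-concentration confirmation test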
DNMT1 interf: counter-screen for DNMT1 inhibitors: spectral interference; shares compounds with DNMT1 block; DNMT1 molecular beacon spectral interference counterscreen, fluorescence 485/520; activation (fluorescence interference), % at 10 µM; 2,300 compounds, 1% hits; AID 602387;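 active means activation of at least 30% at 10 µM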;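 further: DNMT1 catalytic domain with a HinP1I cleavage step and a FAM/dabcyl DNA beacon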
Starred values were filed as active, the others as inactive; . = no result given. Compounds with a hit are over-represented: about 1.8% of the library has one in this group of screens.

SMILES | STEP inh | SUMO1 PPI mod | DNMT1 block | LMPTP block | Scp1 inh | DNMT1 confirm | DNMT1 interf | others
O=S(=O)(Nc1c(S(=O)(=O)c2ccccc2)c2nc3ccccc3nc2n1C1CCCCC1)c1ccccc1 | 0 | 50* | 67* | 20 | 4 | 46* | -7 | Beacon interf DR=>99
Cc1ccc(CSc2nnc(-c3ccco3)o2)cc1 | 2 | 2 | -4 | 1 | -6 | . | .
Cc1cc(C(F)(F)F)c(C#N)c(SCC(=O)Nc2nc3ccccc3s2)n1 | -4 | -1 | 83* | -1 | -7 | 23 | 11
CCC(C)c1ccc(S(=O)(=O)N2CCN(CC(O)COCC3CCCO3)CC2)cc1 (configuration not stated) | 1 | -3 | -1 | -2 | 16 | . | .
COc1ccc(NC(=O)Nc2nnc(-c3ccccc3F)s2)cc1 | -6 | 2 | 46 | 20 | -5 | . | .
C#Cc1ccc([C@@H]2C=C(C(=O)NCc3ccccc3)O[C@H](OCCCCO)C2)cc1 | 0 | 3 | 54* | 5 | 20 | 3 | 3
O=C(COC(=O)C1CCC(=O)N1)Nc1ccc(Cl)cc1Cl (configuration not stated) | -2 | -2 | 0 | -1 | -7 | . | .
CCC(=O)Nc1cc2c3c(c1)CCC(=O)N3CCC2 | 2 | -4 | 1 | -2 | -8 | . | .
CCOC(=O)C1C(=O)CC(=O)CC1CC(C)SCC (configuration not stated) | -9 | 3 | 79* | 0 | -7 | 1 | 4
C=CCSC1=N/C(=C\C=C\c2ccco2)C(=O)S1 | 4 | 21 | 97* | 36 | 53* | 3 | -2
N#Cc1c2ccc(OCC(=O)NCc3ccco3)cc2n2ccccc12 | 6 | 7 | 62* | 1 | 15 | 1 | 0
O=[N+]([O-])c1cc(-c2ccc(/C=N/n3cnnc3)o2)ccc1Cl | 8 | -37 | 0 | 4 | 18 | . | .
CC(C)C1C(=O)N(Cc2cn(CCC3OCCCO3)nn2)CCS(=O)(=O)N1Cc1ccc(-c2ccc(Cl)nc2)cc1 (configuration not stated) | 1 | 4 | -2 | 1 | . | . | .
O=C(Nc1cccc(OC(F)(F)F)c1)c1ccc(-c2cccnc2)c2ccoc12 | 0 | -14 | 69* | 3 | . | 8 | 2
CC1(Oc2ccc(CC#N)cc2)CCN(Cc2ccccc2OC(F)F)C1 (configuration not stated) | 2 | 3 | 8 | -1 | . | . | .
O=C(CNc1cccc2ccccc12)N/N=C/C=C/c1ccco1 | 1 | -12 | -18 | 5 | -8 | . | .
CCc1nnc(NS(=O)(=O)c2ccc(NC(=S)NC(=O)/C=C/c3ccc(C(C)C)cc3)cc2)s1 | 0 | 27 | 62* | 4 | -10 | 33* | -4 | Beacon interf DR=>99
c1ccc2c(c1)c1c(c3ccccc32)CN2CCCC2C1 (configuration not stated) | -4 | -17 | 54* | 13 | 22 | 29 | 0 | Beacon interf DR=>99
Cc1nc(C)c(C(=O)Nc2ncc([N+](=O)[O-])s2)o1 | 0 | -7 | 69* | 3 | 12 | 8 | -2
O=C(Cn1ccc2ccccc2c1=O)NCCC(=O)Nc1cccc(Cl)c1 | -1 | 2 | 0 | 0 | -2 | . | .
O=C(Cc1ccc(F)cc1)Oc1ccc(C(=S)N2CCCC2)cc1 | 6 | 1 | 1 | -1 | -4 | . | .
CCOCCOC(=O)C1=C(C)NC(=O)NC1c1cc2c(cc1Br)OCO2 (configuration not stated) | 2 | -3 | 1 | -1 | -10 | . | .
C(=C\c1nc(N2CCCC2)c2ccccc2n1)/c1ccccc1 | 2 | -2 | 61* | 85* | 18 | 3 | 3
Cc1ccccc1OCC(=O)Nc1ccccc1NC(=O)c1ccco1 | -1 | 2 | 2 | 0 | -3 | . | .
O=C(CC12CCC(CC1)C2)NCc1ccc2c(c1)OCO2 | -2 | -1 | 5 | -2 | 8 | . | .
SMILES | STEP inh | SUMO1 PPI mod | DNMT1 block | LMPTP block | Scp1 inh | DNMT1 confirm | DNMT1 interf | others
COc1ccc2cc3cc(C(=O)Nc4ccc5c(c4)OCO5)oc3nc2c1 | -3 | -2 | 60* | 1 | 1 | 1 | 0
Oc1[nH]c2ccccc2c1N=Nc1ccc(F)cc1 | -9 | -9 | 63* | 1 | -7 | 31* | 29 | Beacon interf DR=20*
CSCC[C@H](NC(=O)Cc1c(C)c2cc3c(C)c(C)oc3cc2oc1=O)C(=O)N[C@@H](C(=O)O)c1ccccc1 | 1 | -5 | -1 | -1 | . | . | .
Cc1ccc(C)c(OCC(=O)N2CCN(c3ncccn3)CC2)c1 | 0 | 0 | 1 | -1 | -3 | . | .
COc1ccc(Cc2nc3ccc(C(=O)NCCSC)cc3o2)cc1 | 1 | 2 | 55* | 0 | -7 | 1 | 5
COc1cc(NS(=O)(=O)c2ccc(NC(=S)NC(=O)/C=C/c3ccco3)cc2)ncn1 | 5 | 48* | 98* | 5 | 49 | 82* | -3 | Beacon interf DR=>99
CCN(CC)S(=O)(=O)c1ccc(-c2nnc(SCC(=O)N3CCc4ccccc43)o2)cc1 | 2 | -5 | 54* | -3 | -5 | 1 | -2
CC(SC(C)C(=O)NN=Cc1cccc(Cl)c1)C(=O)NN=Cc1cccc(Cl)c1 (configuration not stated) | 0 | -1 | 65* | -1 | -7 | 6 | 7
Cc1noc(C)c1CCC(=O)N1CCCC(N2CCN(c3ccc(F)cc3)CC2)C1 (configuration not stated) | 1 | 1 | 86* | -1 | 1 | 3 | 6
O=C(C1CCN(S(=O)(=O)c2cccs2)CC1)N1CCCCC1 | 1 | 11 | 4 | -1 | 7 | . | .
C=C(C)c1nc(Oc2ccccc2)nc(Oc2ccccc2)n1 | 2 | -6 | 2 | 1 | 0 | . | .
NS(=O)(=O)c1ccc(NC(=O)COC(=O)c2ccc([N+](=O)[O-])s2)cc1 | -2 | 10 | 70* | 0 | -4 | 70* | -2 | Beacon interf DR=>99
O=C1/C(=C/c2ccco2)SC(=S)N1CC1CCCO1 (configuration not stated) | 47* | 2 | 71* | 32 | 63* | 1 | 0
O=C(Nc1ccc2c(c1)OCO2)C1Cc2c(-c3ccc(Cl)cc3)ccnc2O1 (configuration not stated) | 4 | 6 | -7 | 1 | . | . | .
CCC(C)n1c(NC(=O)c2ccccc2)c(C#N)c2nc3ccccc3nc21 (configuration not stated) | 3 | 43* | 73* | 16 | -2 | 8 | 6
CCOC(=O)c1c(C)[nH]c(C)c1C(=O)CSc1nc2ccccc2n1CCC#N | 14 | 3 | 5 | 0 | -4 | . | .
O=C(NCc1ccccc1CN1CCCCC1)c1ccccc1N1CCCC1=O | -2 | 3 | 2 | -1 | 24 | . | .
